The text below walks through data of ChEMBL document CHEMBL1134785, “Synthesis and biological evaluation of prostaglandin-F alkylphosphinic acid derivatives as bone anabolic agents for the treatment of osteoporosis” (J Med Chem, 2001).

The subject of experiment [1] is Rattus norvegicus. Briefly: Trabecular thickness […] measured Histomorphometrically after a dose of 1000 ug/kg in proximal tibial metaphysis. In kind it is functional, Trabecula. The method in brief:
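Six-month-old rats were ovariectomized, and 60 days later daily subcutaneous dosing began for 60 days, with vehicle of acetate-buffered saline, methylcellulose and polysorbate. Xylenol orange (90 mg/kg) labelled bone pre-treatment and calcein (10 mg/kg) 14 and 4 days pre-sacrifice. Histomorphometry covered the proximal tibial metaphysis 1-4 mm distal to the growth plate-metaphyseal junction. Groups were 6-8 rats, compared by ANOVA/LSD vs vehicle.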

Experiment [2] relates to Rattus norvegicus. The experiment is described as follows: Directly measured thickness(um) using micro Computed Tomography(CT) after a dose of 30 ug/kg in Vertebral Bone. The format is functional. Put shortly: (§1)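 Micro-CT of the fifth lumbar vertebra, measuring cancellous bone volume and architecture. Rats were 6 months old, OVX 60 days before treatment, then dosed daily for 60 days. Test-agent doses were 10–3000 µg/kg, given as a once-daily subcutaneous injection; 6 mg/kg/day was given to the positive-control group. Groups were compared with vehicle by ANOVA plus LSD test.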

The subject of experiment [3] is Rattus norvegicus. Briefly: Marrow area (mm) measured Histomorphometrically after a dose of 100 ug/kg in tibial diaphysis. The format is functional. The method in brief: (§2)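 Six-month-old rats, bilaterally ovariectomized, 6-8 per group, on natural chow. After 60 days they received once-daily subcutaneous dosing for 60 days at 0.01–3.0 mg/kg. Vehicle was acetate-buffered saline with methylcellulose and polyoxyethylenesorbitan monooleate. Labels were xylenol orange 90 mg/kg before treatment and calcein 10 mg/kg 14 and 4 days before sacrifice. Tibial histomorphometry was read under fluorescent light, with ANOVA/LSD versus vehicle.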

The test system of experiment [4] is Rattus norvegicus. The experiment is described as follows: Mineral apposition rate ([…])bone measured Histomorphometrically after a dose of 300 ug/kg in proximal tibial metaphysis. In kind it is functional. The method in brief:
(§3)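 Ovariectomized six-month-old rats, 6-8 per group, were dosed subcutaneously once daily at 0.01–3.0 mg/kg for 60 days, starting 60 days after surgery. Vehicle was acetate-buffered saline, methylcellulose and polyoxyethylenesorbitan monooleate. Labels were xylenol orange 90 mg/kg pretreatment and calcein 10 mg/kg at 14 and 4 days before necropsy. Histomorphometry covered the proximal tibial metaphysis, 1–4 mm distal to the growth plate–metaphyseal junction. ANOVA/LSD versus vehicle.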

Experiment [5] concerns Rattus norvegicus. The experiment is described as follows: Derived trabecular thickness (um) measured using micro Computed Tomography(CT) after a dose of 100 ug/kg in Vertebral Bone. In kind it is functional, Trabecula. The method in brief:
as §1

For experiment [6], the system named is Rattus norvegicus. The experiment is described as follows: Mineralizing surface/bone surface(%) measured Histomorphometrically after a dose of 300 ug/kg in proximal tibial metaphysis. The format is functional. Put shortly:
as §3

For experiment [7], the system named is Rattus norvegicus. Briefly: Periosteal mineralizing surface (%) measured Histomorphometrically after a dose of 300 ug/kg in tibial diaphysis. The format is functional. The method in brief: (§4)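 Rats on natural chow (1.46% Ca) were bilaterally ovariectomized at 6 months and left untreated for 60 days. They then received once-daily subcutaneous doses for 60 days, with vehicle of acetate-buffered saline, methylcellulose and polysorbate. Xylenol orange (90 mg/kg) was given before treatment and calcein (10 mg/kg) 14 and 4 days before sacrifice. Tibiae were analysed by fluorescent histomorphometry, 6-8 rats/group, ANOVA/LSD vs vehicle.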

Experiment [8] concerns Rattus norvegicus. The experiment is described as follows: Periosteal mineralizing surface (%) measured Histomorphometrically after a dose of 1000 ug/kg in tibial diaphysis. The format is functional. The method in brief:
as §4

Experiment [9] deals with Rattus norvegicus. The experiment is described as follows: Marrow area (mm) measured Histomorphometrically after a dose of 1000 ug/kg in tibial diaphysis. The format is functional. Put shortly: as §2
Experiment [10] relates to Rattus norvegicus. Briefly: Derived trabecular thickness (um) measured using micro Computed Tomography(CT) after a dose of 30 ug/kg in Vertebral Bone. In kind it is functional, Trabecula. Put shortly: as §1
Experiment [11] relates to Rattus norvegicus. Briefly: Mineral apposition rate ([…])bone measured Histomorphometrically after a dose of 300 ug/kg in tibial diaphysis. The format is functional. Put shortly: as §2
Experiment [12] relates to Rattus norvegicus. The experiment is described as follows: Mineral apposition rate ([…])bone measured Histomorphometrically after a dose of 1000 ug/kg in proximal tibial metaphysis. In kind it is functional. The method in brief:
as §3

Experiment [13] relates to Rattus norvegicus. The experiment is described as follows: Endosteal eroded surface(%) measured Histomorphometrically after a dose of 100 ug/kg in tibial diaphysis. In kind it is functional. Put shortly:
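Tibial histomorphometry in 6-month-old rats, OVX 60 days before treatment, then daily injection for 60 days. Vehicle was acetate-buffered saline with methylcellulose and polyoxyethylenesorbitan monooleate. Rats received xylenol orange 90 mg/kg before treatment and calcein 10 mg/kg at 14 and 4 days pre-sacrifice. Rats were killed by cardiac puncture under ketamine/xylazine. Groups were compared with vehicle by ANOVA plus LSD test.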

In the experiment with Rattus norvegicus [1], `CP(=O)(O)CCC/C=C\C[C@@H]1[C@@H](/C=C/[C@@H](O)COc2ccccc2)[C@H](O)C[C@@H]1O` came in with a Trabecular thickness of 56.7 µm. The Directly measured thickness in the experiment on Rattus norvegicus [2] worked out at 126 µm. Also, the Marrow area stood at 0.82 mm² with Rattus norvegicus [3] and 0.86 mm² in the experiment on Rattus norvegicus [9]. Moreover, the results for the Mineral apposition rate in the experiment with Rattus norvegicus [4], with Rattus norvegicus [11] and in the experiment on Rattus norvegicus [12] were 0.98 µm/day, 0.53 µm/day and 1.06 µm/day, respectively. In addition, the results for the Derived trabecular thickness in the experiment on Rattus norvegicus [5] and in the experiment on Rattus norvegicus [10] were 78.7 µm and 77.8 µm, respectively. This compound yielded an Activity with Rattus norvegicus [6] of 23.57%. Besides, the values for the Periosteal mineralizing surface with Rattus norvegicus [7] and in the experiment on Rattus norvegicus [8] were 9.56% and 10.35%, respectively. This compound also had an Endosteal eroded surface in the experiment with Rattus norvegicus [13] of 2.3%.
